Source: the EternaBench riboswitch data

Assays:
MS2 coat protein [1] = test: apparent Kd, MS2 coat protein; higher = weaker binding; RNA-MaP array; tryptophan 2.4 mM where present
Procedure, shortened: (§1)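 Each design was made on Illumina sequencing-chip clusters by stalled E. coli RNA polymerase and titrated with SNAP-549-labelled MS2 coat protein from 0.7 or 1.5 nM, doubling to 3 µM, in the absence and then the presence of constant ligand. The buffer was 100 mM Tris-HCl pH 7.5, 80 mM KCl, 4 mM MgCl2, BSA, DTT, yeast tRNA and Tween-20. The apparent Kd is the median of filtered per-cluster fits of binding curves, with green signal normalised to red-channel RNA signal and control-cluster median Fmax.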

MS2 coat protein [2] = test: apparent Kd, MS2 coat protein; higher = weaker binding; RNA-MaP array; theophylline 2 mM where present
Procedure, shortened: as §1

[3] = designed as: ON switch for tryptophan, no ligand
[4] = ligand present: tryptophan, designed as: ON switch for tryptophan
[5] = designed as: OFF switch for tryptophan, no ligand
[6] = ligand present: tryptophan, designed as: OFF switch for tryptophan
[7] = designed as: OFF switch for theophylline, no ligand
[8] = ligand present: theophylline, designed as: OFF switch for theophylline
[9] = designed as: ON switch for theophylline, no ligand
[10] = ligand present: theophylline, designed as: ON switch for theophylline

## UACAUGAGGAUCACCCAUGUAUUGCCGGUACGAGGACCGGUACGGCCGCCACUCGGAGCAUGAGGAUCACCCAUGUGCUGCUAUG
MS2 coat protein [1]; [3]
  apparent Kd: 66.2 nM
MS2 coat protein [1]; [4]
  apparent Kd: 51.8 nM

## UAUAUAUAUCACGAACUGUGGUGUAUGUCUCGAGGACCGGUACGGCCGCCACUCGCGCGGCCUCACAUGAGGAUCACCCAUGUCC
MS2 coat protein [1]; [5]
  apparent Kd: 89.2 nM
MS2 coat protein [1]; [6]
  apparent Kd: 113 nM

## AUCUUUGGCGAUCUGGGAAAACCAGAUCGACGAGGACCGGUACGGCCGCCACUCGUGUAUAAUAUACAUGAGGAUCACCCAUGUA
MS2 coat protein [1]; [3]
  apparent Kd: 47.5 nM
MS2 coat protein [1]; [4]
  apparent Kd: 30.5 nM

## GGAUAGGACACGGCCGCCACUGCCUAGGAUACUAGCAACAUUUGGGUACAUGAGGAUCACCCAUGUAGGACCGGGUGUCCUAUCG
MS2 coat protein [1]; [5]
  apparent Kd: 49.2 nM
MS2 coat protein [1]; [6]
  apparent Kd: 53.9 nM

## GUUUAAAGGUCGGCCGCCACUGUAGGAUGUGUUCUUUCACAUGAGGAUCACCCAUGUUGUUAUUAUAGGACCGGGAUUUUAGGAC
MS2 coat protein [1]; [5]
  apparent Kd: 27.1 nM
MS2 coat protein [1]; [6]
  apparent Kd: 22.4 nM

## CUAUAUUUAUCGGCCGCCACUUACUCAUGAGGUAACAACAUGAGGAUCACCCAUGUUUGAGGAUCAAGGACCGGGAUAAAUAUAG
MS2 coat protein [1]; [3]
  apparent Kd: 27.8 nM
MS2 coat protein [1]; [4]
  apparent Kd: 16.3 nM

## AUAAAUAAGGCGGCCGCCACUAAUAUAUUAAUAUUUUAUAUCCGACAUGAGGAUCACCCAUGUGGUAGGACCGGGCCAAUAAUUA
MS2 coat protein [1]; [3]
  apparent Kd: 26.2 nM
MS2 coat protein [1]; [4]
  apparent Kd: 25.8 nM

## CUAUGUAUAUAUGCGAAAGCUACGUGUUGACGAGGACCGGUACGGCCGCCACUCGACAUGAGGAUCACCCAUGUAAUAUAUAUAG
MS2 coat protein [1]; [3]
  apparent Kd: 200 nM
MS2 coat protein [1]; [4]
  apparent Kd: 62.7 nM

## AAUCGUAAGGCGGCCGCCACUACACAUGAGGAUCACCCAUGUCUCGCAGGCUUGCGUUGGGAUAGUAGGACCGGGCCAGUAAUAA
MS2 coat protein [1]; [5]
  apparent Kd: 25.1 nM
MS2 coat protein [1]; [6]
  apparent Kd: 21.8 nM

## ACCUGCGUUUGUUUCUUUCUGACGCAGGUUCGAGGACCGGUACGGCCGCCACUCGGACAUGAGGAUCACCCAUGUUUGAAAUGGG
MS2 coat protein [1]; [5]
  apparent Kd: 253 nM
MS2 coat protein [1]; [6]
  apparent Kd: 227 nM

## AGAUUCGACACGGCCGCCACUCGUGGUGGAUUACCUAGUGUCGAACAUGAGGAUCACCCAUGUACGAGGACCGGGUGUUGAGUCU
MS2 coat protein [1]; [5]
  apparent Kd: 75 nM
MS2 coat protein [1]; [6]
  apparent Kd: 200 nM

## GAUAUGGAAACAUGUCAGAUCCUUACCGGUCGAGGACCGGUACGGCCGCCACUCGGAAAUAUUGUACAUGAGGAUCACCCAUGUA
MS2 coat protein [1]; [5]
  apparent Kd: 13.7 nM
MS2 coat protein [1]; [6]
  apparent Kd: 14.5 nM

## AAACGUUGCUGCGAUACCAGACAUGAGGAUCACCCAUGUACCAAGGUACGAAUAUAACAUGUCCCUUGGCAGCGCAGCAACGAAA
MS2 coat protein [2]; [7]
  apparent Kd: 12.6 nM
MS2 coat protein [2]; [8]
  apparent Kd: 279 nM

## AUCGCACCUGGUGAUACCAGCGUUUGCUCGCGACAUGAGGAUCACCCAUGUGGCCAGUGAUGCCCUUGGCAGCAUGGUCGGUGCA
MS2 coat protein [2]; [9]
  apparent Kd: 317 nM
MS2 coat protein [2]; [10]
  apparent Kd: 45.4 nM

## CUCGGUUGAUCCUAGCUGCCGAGAGGUGAUACCAGCAUCGAAAGAUGCCCUUGGCAGCACCAACAUGAGGAUCACCCAUGUAAUA
MS2 coat protein [2]; [9]
  apparent Kd: 55.1 nM
MS2 coat protein [2]; [10]
  apparent Kd: 483 nM

## ACAUGAGGAUCACCCAUGUUCCUCGCCGAUACCAGUGAAGAAGUACGCCCUUGGCAGCGGAAAGAGUAUUUUGGAGAUGAGGUAC
MS2 coat protein [2]; [7]
  apparent Kd: 80 nM
MS2 coat protein [2]; [8]
  apparent Kd: 88.8 nM

## GAUGAACUAUUUGAUACCAGACAACAUGAGGAUCACCCAUGUGCGCGUCGUCCUCUGCCUGUCCCUUGGCAGCGGAUAGUUUAUC
MS2 coat protein [2]; [7]
  apparent Kd: 59.5 nM
MS2 coat protein [2]; [8]
  apparent Kd: 89.9 nM

## GAGGUCCUGAGAGAUACCAGUGAGGCCACAUGAGGAUCACCCAUGUCCCUCACUCCGGCCCACCCUUGGCAGCUCGGAAGGUAAA
MS2 coat protein [2]; [7]
  apparent Kd: 18.1 nM
MS2 coat protein [2]; [8]
  apparent Kd: 119 nM

## AUAACUGUCAAGGAAGGUGAUCCAGCAGAUACCAGCUAGGAAACUAGCCCUUGGCAGCUGCAACAUGAGGAUCACCCAUGUAAUA
MS2 coat protein [2]; [7]
  apparent Kd: 76.8 nM
MS2 coat protein [2]; [8]
  apparent Kd: 121 nM

## AAUCUGUCGGGUGAUACCAGCCUCGGCGCAUCUCACGCUGAACAUGAGGAUCACCCAUGUGGCCCUUGGCAGCACAUGACAAAUC
MS2 coat protein [2]; [9]
  apparent Kd: 572 nM
MS2 coat protein [2]; [10]
  apparent Kd: 55.1 nM

## GGUUUCGCGGGCGAUACCAGCUUGAUCGUACUGGCCUGGUACAUGAGGAUCACCCAUGUAAGCCCUUGGCAGCGCGCGCGAGACC
MS2 coat protein [2]; [7]
  apparent Kd: 11.3 nM
MS2 coat protein [2]; [8]
  apparent Kd: 24.7 nM

## ACGACAUGAGGAUCACCCAUGUAAGGUGAUACCAGACGAAGUAAUGUCCCUUGGCAGCACACGCAUAGUUGCGAUUAUUGUACGA
MS2 coat protein [2]; [9]
  apparent Kd: 533 nM
MS2 coat protein [2]; [10]
  apparent Kd: 137 nM

## GCCAGACAUGAGGAUCACCCAUGUAGCGAUACCAGCUCUGUUGUGAGCCCUUGGCAGCGCACUGGCAUCGUAGGUGAUCCAAUAA
MS2 coat protein [2]; [9]
  apparent Kd: 75.2 nM
MS2 coat protein [2]; [10]
  apparent Kd: 187 nM
